Key:
[1] = tested on: Influenza A virus; test: Antiviral activity against influenza A (A/Washington/29/2009 (H1N1)) virus harboring neuraminidase H275Y mutant after 30 mins by NA-star substrate based chemiluminescent assay; type: functional, organism-based
Summary of the method: (§1)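 Titrated virus in NA-Star buffer (26 mM MES, 4 mM CaCl2, pH 6.0) was preincubated with ten half-log inhibitor dilutions (0.03–1,000 nM final) for 30 min at 37°C, then with substrate for 30 min at room temperature. Accelerator solution was added and luminescence read for 0.1 s. IC50 came from a Vmax·[1−x/(K+x)] fit, mean of ≥3 experiments.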

[2] = tested on: Influenza A virus; test: Antiviral activity against influenza A (A/Hong Kong/2369/2009 (H1N1)) virus harboring neuraminidase H275Y mutant after 30 mins by NA-star substrate based chemiluminescent assay; type: functional, organism-based; summary of the method: as §1
[3] = tested on: Influenza A virus; test: Antiviral activity against influenza A (A/Montana/02/2009 (H1N1)) virus harboring neuraminidase H275Y mutant after 16 to 18 hrs by fetuin substrate based colorimetric assay; type: functional, organism-based
Summary of the method: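 Colorimetric NA inhibition with fetuin substrate. Virus was diluted in NA-Star buffer (26 mM MES, 4 mM CaCl2, pH 6.0) to give OD549 of 0.4–0.8 after 18 h. It was preincubated with ten half-log inhibitor dilutions (0.03–1,000 nM final) for 1 h at 37°C, then with fetuin (5.5 mg/ml final) for 16–18 h at 37°C. Released sialic acid was read at 549 nm after periodate/TBA reaction and butanol extraction. IC50 came from a Vmax·[1−x/(K+x)] fit, mean of ≥2 experiments.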

[4] = tested on: Influenza A virus; test: Ratio of IC50 for influenza A (A/Singapore/91/2009 (H1N1)) virus harboring neuraminidase H275Y mutant to IC50 for influenza A (A/Washington/29/2009 (H1N1)) virus expressing wild type enzyme by NA-star substrate based chemiluminescent assay; type: functional
Summary of the method: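 Chemiluminescent NA inhibition in MES 26 mM/CaCl2 4 mM buffer, pH 6.0. […] Luminescence read for 0.1 s. IC50 from the fit y = Vmax·{1 − [x/(K + x)]}, mean of ≥3 experiments. Ratio is the H275Y variant IC50 over the pandemic wild-type reference IC50.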

[5] = tested on: Influenza A virus; test: Ratio of IC50 for influenza A (A/Osaka/180/2009 (H1N1)) virus harboring neuraminidase H275Y mutant to IC50 for influenza A (A/Washington/29/2009 (H1N1)) virus expressing wild type enzyme by NA-star substrate based chemiluminescent assay; type: functional
[6] = tested on: Influenza A virus; test: Ratio of IC50 for influenza A (A/Washington/29/2009 (H1N1)) virus harboring neuraminidase H275Y mutant to IC50 for influenza A (A/Washington/29/2009 (H1N1)) virus expressing wild type enzyme by MUNANA substrate based fluorometric assay; type: functional
Summary of the method: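 Fluorometric NA inhibition in MES/CaCl2 buffer, pH 6.0. Virus preincubated 30 min at 37°C with ten half-log inhibitor dilutions (0.03–1,000 nM final), then MUNANA (100 μM final) added for 30 min at 37°C. Stopped with 0.1 M glycine in 25% ethanol, pH 10.7. Read at ex 365/em 450 nm. IC50 curve-fitted, mean of ≥3 experiments. Ratio is variant IC50 over wild-type reference IC50.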

[7] = tested on: Influenza A virus; test: Ratio of IC50 for influenza A (A/Hong Kong/2369/2009 (H1N1)) virus harboring neuraminidase H275Y mutant to IC50 for influenza A (A/Washington/29/2009 (H1N1)) virus expressing wild type enzyme by fetuin substrate based colorimetric assay; type: functional

Row | SMILES | IC50 [1] [nM] | IC50 [2] [nM] | IC50 [3] [nM] | Ratio IC50 [4] | Ratio IC50 [5] | Ratio IC50 [6] | Ratio IC50 [7]
1 | C/C=C\[C@@H]1C[C@H](C(=O)O)N[C@H]1[C@@H](NC(C)=O)[C@](C)(CCC)OC | 1.62 | 1.09 | 1.89 | 1 | 3 | 3 | 3
2 | CCC(CC)[C@H](NC(C)=O)[C@@H]1[C@H](O)[C@@H](C(=O)O)C[C@H]1NC(=N)N [PERAMIVIR ANHYDROUS] | 12.5 | 9.24 | 83.4 | 1 | 93 | 751 | 330
